# Apaf1 activ = activators of human Apaf-1 apoptosome, primary screen, biochemical, DEVD-Rh110 fluorescence, uHTS; Apaf-1 apoptosome caspase-3 activation; hits give low values; activity change, negative = activation, % at 20 µM; hit rate 0.31% among 330,000; AID 489031, 2010;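 active = activity change at or below -40% at 20 µM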
#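 Assay system – biochemical Apaf-1 apoptosome reconstitution · Medium – 20 mM HEPES buffer, pH 7.5, containing CHAPS and BSA · Incubation – 30 min preincubation, 50 min reaction, room temperature · Measured by – Caspase-3-released Rh110 fluorescence, 540 nm emission, 480 nm excitation · Read-out – Caspase-3 cleavage activity downstream of Apaf-1 activation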
# Rh110 interf act = Rh110 fluorescence interference by putative Apaf-1 activators, confirmation, artefact control for Apaf-1 activator project, biochemical, 20 µM; quenched caspase reaction, Ex480/Em540; shares compounds with Apaf1 activ; fluorescence interference (activity change), % at 20 µM, hits read low; 980 tested, under 10 active;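 active = mean activity change at or below -40% when tested at 20 µM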
# Apaf-1 act conf = Apaf-1 activators, single-dose retest, confirmation, biochemical, fluorescence, DEVD-Rh110, 20 µM | activity change, negative = activation, % at 20 µM | reconstituted apoptosome caspase-3 activity; hits give low values | shares compounds with Apaf1 activ | hit rate 5% among 980;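 active = mean activity change at or below -40%, meaning activation of 40% or more, at 20 µM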
# Apaf1 act interf = fluorescence interference of Apaf-1 activator hits, dose response, artefact control for Apaf-1 activator project | shares compounds with Apaf1 activ | fluorescence interference counterscreen, Apaf-1 activator assay | EC50, µM | 55 tested, under 10 active | AID 588592, 2011; call rule not given here
# * marks the source's active call; other numbers are inactive results; x = not tested or not shown. Only a sample is shown.
SMILES,Apaf1 activ,Rh110 interf act,Apaf-1 act conf,others
CCOc1ccc(S(=O)(=O)N(CC(=O)N2CCc3ccccc32)Cc2ccco2)cc1,-307.1*,7.9,10.6,
CC(=O)N(C1=C(Cl)C(=O)c2ccccc2C1=O)C1CCCCC1,85.4,x,x,
CC1=CC(=C(C#N)c2nc3ccccc3s2)C=C(C)N1c1ccc(F)cc1,44.6,x,x,
O=C1C(Cl)=C(NC(=O)c2ccccc2)C(=O)C(Cl)=C1NC(=O)c1ccccc1,56.4,x,x,
CC(=O)c1cccc(CN2CCN(C3CCCC3)C(CCO)C2)c1 (configuration not stated),-300.2*,-2.1,11.8,
CN1CCN(c2ccc(-c3cccc(NC(=O)COc4ccccc4)c3)nn2)CC1,46.6,x,x,
O=C(N/N=C/c1[nH]c2ccccc2c1Cl)c1cccc(Br)c1,-71.9*,11.6,11.4,
CCN(CC)S(=O)(=O)c1ccc(Cl)c(NC(=O)c2ccc(C#N)cc2)c1,-270.3*,5.7,16.1,
CC[C@@H](C)[C@@H]1CN([C@@H](CN2CCC[C@H]2CN2C(N)=NC[C@H]2C(C)C)C(C)C)C(=N)N1CCCC1CCCC1,40.5,x,x,
c1coc(-c2nc(-c3ccco3)c(-c3ccco3)nc2-c2ccco2)c1,63.4,x,x,
CCN1CCN(S(=O)(=O)c2ccc(Cl)c(C(=O)N(C)Cc3cccc(Cl)c3Cl)c2)CC1,42.6,x,x,
NC(N)=N/N=C/c1c(Cl)cccc1Cl,1.1,x,x,
CC(=O)N(/N=C1\Sc2ccccc2C1=O)c1cccc(C)c1,85.8,x,x,
CCOc1cc(C(c2c(C)[nH][nH]c2=O)c2c(C)[nH][nH]c2=O)ccc1OS(=O)(=O)c1ccc(C)cc1,40.6,x,x,
CCOc1ccccc1NC(=O)c1ccc(Cl)c(NC(=O)CC(c2ccccc2)c2ccccc2)c1,-54.9*,5.9,14.2,
CCN1CCc2c(sc(NC(=O)c3cc4ccccc4cc3OC)c2C(N)=O)C1,65.4,x,x,
OC(c1ccccc1)c1cccnc1 (configuration not stated),-54.0*,-7.4,9.3,
COc1ccc(CN(CCN(C)C)c2ccccn2)cc1,3.3,x,x,
CCCN(CC(=O)Nc1ccccc1C)C(=O)CCCOc1ccc(Br)cc1,52.9,x,x,
CCCN(CC1CC1)c1nc(N)c2c(N)nc(OC)cc2c1C#N,93.2,x,x,
COc1ccccc1-c1nnc(C2CCN(S(=O)(=O)c3cccc([N+](=O)[O-])c3)CC2)o1,-53.3*,0.3,8.1,
Cc1ccc(C(=O)N/C(=C\c2ccc(-c3ccccc3[N+](=O)[O-])o2)C(=O)NCCCN2CCOCC2)cc1,65.2,x,x,
CS(=O)(=O)N(CC(=O)N1CCc2ccccc2C1)c1cccc(Br)c1,-257.5*,2.5,13.6,
CC(C)Cn1c(N)c(C(=O)COC(=O)C2CCCCC2)c(=O)n(C)c1=O,42.7,x,x,
CCN(CC(=O)Nc1c(F)cccc1F)C(=O)Cc1ccsc1,52.3,x,x,
SMILES,Apaf1 activ,Rh110 interf act,Apaf-1 act conf,others
COc1ccc(C(CC(=O)c2ccc(O)cc2)S(=O)(=O)c2ccc(C)cc2)cc1 (configuration not stated),-63.9*,-4.3,5.9,
Nc1ccc2nn(-c3ccccc3)nc2c1,93.2,x,x,
CN1CCN(c2cc3c(c4c2[nH]c2ccccc24)C(=O)CC(C)(C)C3)CC1,50.4,x,x,
C#CCOCCOCCOCCNc1nc(N2CCN(C(=O)CCCCCCCCCCNC(=O)[C@H](CO)n3cc(CCCSC)nn3)CC2)nc(N2CCN(C(=O)CCCCCCCCCCNC(=O)[C@H](CCCCN)n3cc(CCO)nn3)CC2)n1,73.7,x,x,
CC1=NN(c2ccccc2)C(=O)C1,41.3,x,x,
COc1ccc(-c2cc(=O)oc3cc(OCC(=O)Nc4ccc(CCO)cc4)ccc23)cc1,-54.6*,0.0,-20.1,
Nc1cc(S(=O)(=O)O)cc([N+](=O)[O-])c1O,-110.2*,-4.9,3.7,
Cc1c(N=Cc2cc3c(cc2[N+](=O)[O-])OCO3)cccc1[N+](=O)[O-],43.6,x,x,
COC(=O)C1=C(C)N(Cc2ccccc2)C(=NCc2cccc(Cl)c2)N[C@H]1c1cccc(F)c1,67.4,x,x,
COc1cc(CNc2ccc(O)cc2)cc(Br)c1OCc1ccccc1F,95.7,x,x,
NC(=O)C1(N2CCCCC2)CCN(C(=S)Nc2cccc(Cl)c2)CC1,-43.3*,1.5,14.3,
CCN1CCN(C2=C(NS(=O)(=O)c3ccc(NC(C)=O)cc3)C(=O)c3ccccc3C2=O)CC1,73.7,x,x,
CCOc1ccc(NS(=O)(=O)c2ccc(C(=O)N(CC)CC(=O)NCc3cccs3)cc2)cc1,61.2,x,x,
O=C(Cc1cc(=O)[nH][nH]1)N/N=C/c1ccccc1Cl,77.2,x,x,
Cc1ccc(NC2=CC(=O)C(=O)c3ccccc32)c(C)c1,86.6,x,x,
NS(=O)(=O)c1ccc(NC(=O)c2ccc3nccnc3c2)cc1,-43.7*,0.6,2.5,
O=[N+]([O-])c1cc([N+](=O)[O-])c2nonc2c1Nc1ccc(O)cc1,73.9,x,x,
COc1cc(/C=C2\C(=O)N(CCC#N)N=C2C)ccc1OCC(=O)Nc1ccccc1,93.5,x,x,
Cc1ccc(NC(=S)Nc2cccc3cnccc23)cc1C,53.4,x,x,
CN1CCN(c2nc(-c3ccc(C(C)(C)C)cc3)nc3ccccc23)CC1,43.1,x,x,
COc1ccc(-c2cc(=O)n(-c3ccc([N+](=O)[O-])cc3)[nH]2)cc1,64.8,x,x,
C#CCOCCOCCOCCNc1nc(N2CCN(C(=O)[C@H](Cc3ccc(O)cc3)n3cc([C@@H](N)C(C)CC)nn3)CC2)nc(N2CCN(C(=O)[C@H](Cc3cc4ccccc4[nH]3)n3cc([C@@H](N)CC(C)C)nn3)CC2)n1 (some centres not stated),47.2,x,x,
CCN1/C(=C/C=C/c2sc3ccccc3[n+]2CC)Sc2ccccc21,89.8,x,x,
CC1CCN(C(=O)CSc2nnc(Cn3c(=O)sc4ccccc43)n2C)CC1,42.6,x,x,
COC(=O)CCC(=O)OC1(C)C(=O)C2=CN(CC3CC3)C(c3ccc(OC)cc3)=CC2=C(Br)C1=O (configuration not stated),66.3,x,x,
SMILES,Apaf1 activ,Rh110 interf act,Apaf-1 act conf,others
COc1ccc(OCc2cc(C(=O)NC3CCOC(C)(C)C3)no2)c2ccccc12 (configuration not stated),62.9,x,x,
Cc1cccc(-n2c(N)c(C(=O)NCCN3CCOCC3)c3nc4ccccc4nc32)c1,50.6,x,x,
O=C1NC(=S)N/C1=C/c1cc2c(cc1[N+](=O)[O-])OCO2,88.0,x,x,
CCOC(=O)CNCCC(=O)c1ccc(Br)cc1,58.4,x,x,
CCN(CC)CCOc1ccc(/C(=C(\Cl)c2ccccc2)c2ccccc2)cc1,66.5,x,x,
COc1ccc(/C=N/NC(=O)c2cc(=O)[nH]c3ccccc23)cc1OC,-544.4*,-14.8,7.1,
CSc1ccccc1NC(=O)COc1ccc2c(c1)OCO2,45.3,x,x,
Cc1cc(OCC(=O)NCCO)ccc1Cl,-53.5*,7.0,10.5,
Cn1c(SCc2ccc(F)cc2)nnc1-c1cnccn1,-155.9*,4.1,9.1,

# Assay outcomes as filed in PubChem BioAssay.
